Measured values from ChEMBL document CHEMBL1137328, “5-pyrrolidinylsulfonyl isatins as a potential tool for the molecular imaging of caspases in apoptosis” (J Med Chem, 2006).
The source made the active and inactive calls. No cut-off for these calls is given here.

Key:
[1] = target: T1, Caspase-7 (Homo sapiens, UniProt P55210); assay: Inhibition of caspase 7
T1 sequence (P55210 whole entry): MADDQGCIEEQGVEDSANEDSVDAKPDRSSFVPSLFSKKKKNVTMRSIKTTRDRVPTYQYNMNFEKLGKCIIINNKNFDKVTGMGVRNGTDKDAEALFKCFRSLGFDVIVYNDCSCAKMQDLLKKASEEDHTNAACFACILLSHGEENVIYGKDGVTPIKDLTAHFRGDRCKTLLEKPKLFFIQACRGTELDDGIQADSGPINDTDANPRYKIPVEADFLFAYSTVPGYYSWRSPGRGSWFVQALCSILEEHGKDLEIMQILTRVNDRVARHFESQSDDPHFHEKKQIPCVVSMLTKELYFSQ
Outline: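 Inhibitor in DMSO (final 5 pM–500 µM, single doses) preincubated 10 min, then Ac-DEVD-AMC (final 10 µM) reacted 10 min. Cleaved AMC quantified by fluorescence; IC50 by nonlinear regression.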

[2] = target: T2, Caspase-3 (Homo sapiens, UniProt P42574); assay: Inhibition of caspase 3
T2 sequence (P42574 whole entry): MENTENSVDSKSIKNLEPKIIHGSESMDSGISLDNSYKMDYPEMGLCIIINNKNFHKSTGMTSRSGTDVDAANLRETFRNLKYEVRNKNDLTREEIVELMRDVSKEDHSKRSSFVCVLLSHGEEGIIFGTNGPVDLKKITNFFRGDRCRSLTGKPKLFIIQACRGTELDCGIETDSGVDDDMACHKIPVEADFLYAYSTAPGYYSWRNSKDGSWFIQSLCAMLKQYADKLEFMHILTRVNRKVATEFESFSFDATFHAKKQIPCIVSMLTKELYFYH
Outline: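 Recombinant human caspases (0.5 units/assay) preincubated 10 min at 37 °C with isatin in DMSO (single doses, 5 pM–500 µM). The buffer for all was 0.1% CHAPS, 100 mM NaCl, 2 mM EDTA, 10% sucrose, with 20 mM HEPES pH 7.4. Caspase-1 used 100 mM HEPES and β-mercaptoethanol, and caspase-7 used β-mercaptoethanol. AMC substrates at 10 µM for 10 min: YVAD (caspase-1), DEVD (caspase-3/-7), VEID (caspase-6), IETD (caspase-8). IC50 by nonlinear regression.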

[3] = target: T3, Caspase-6 (Homo sapiens, UniProt P55212); assay: Inhibition of caspase 6
T3 sequence (P55212 whole entry): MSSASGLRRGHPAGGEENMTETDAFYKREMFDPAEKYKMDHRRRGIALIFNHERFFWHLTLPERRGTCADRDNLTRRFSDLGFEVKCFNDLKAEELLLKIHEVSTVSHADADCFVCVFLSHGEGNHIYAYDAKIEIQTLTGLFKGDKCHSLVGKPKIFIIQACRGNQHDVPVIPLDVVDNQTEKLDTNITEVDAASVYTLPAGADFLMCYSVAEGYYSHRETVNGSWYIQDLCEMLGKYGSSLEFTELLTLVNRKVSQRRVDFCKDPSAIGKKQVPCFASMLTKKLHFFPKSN
Outline: (§1)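 Recombinant human caspase-1, -6 or -8 at 0.5 units per assay, preincubated 10 min at 37 °C with compound in DMSO at single doses from 5 pM to 500 µM. Fluorogenic AMC substrate then added at 10 µM final (caspase-1 Ac-YVAD-AMC, caspase-6 Ac-VEID-AMC, caspase-8 Ac-IETD-AMC) for a further 10 min. Read-out was AMC fluorescence. IC50 taken by nonlinear regression.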

[4] = target: T4, Caspase-1 (Homo sapiens, UniProt P29466); assay: Inhibition of caspase 1; outline: as §1
T4 sequence (P29466 whole entry): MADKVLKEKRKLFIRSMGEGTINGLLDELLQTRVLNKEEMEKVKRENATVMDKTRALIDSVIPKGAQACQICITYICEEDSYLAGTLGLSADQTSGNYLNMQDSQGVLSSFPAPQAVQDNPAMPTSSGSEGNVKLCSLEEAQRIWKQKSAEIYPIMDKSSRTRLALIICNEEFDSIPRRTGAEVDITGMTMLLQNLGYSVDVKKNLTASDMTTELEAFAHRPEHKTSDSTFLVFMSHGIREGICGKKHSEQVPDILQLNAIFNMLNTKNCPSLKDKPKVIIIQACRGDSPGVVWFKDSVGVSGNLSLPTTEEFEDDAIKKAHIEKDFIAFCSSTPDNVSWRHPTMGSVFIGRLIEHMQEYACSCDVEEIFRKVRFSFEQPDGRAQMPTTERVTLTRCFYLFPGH

[5] = target: T2, Caspase-3; assay: Binding affinity to human caspase 3
Outline: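 Recombinant full-length human caspase-3 (1 unit/assay, 0.5 pM) preincubated 10 min at 37 °C with isatin in DMSO (single doses, 5 pM–500 µM) in 25 mM HEPES pH 7.5, 0.1% CHAPS, 50 mM KCl, 5 mM β-mercaptoethanol. Ac-DEVD-AMC (10 µM final) then added for 10 min. IC50 by nonlinear regression, converted to Ki = IC50/(1+[S]/KM). Mean of three assays.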

[6] = target: Caspase-8 (Homo sapiens, UniProt Q14790); assay: Inhibition of caspase 8; outline: as §1
[7] = tested on: HUVEC; assay: Inhibition of caspase 8 processing in apoptotic HUVEC at 100 uM; type: functional, cell-based; details: Homo sapiens
Outline: (§2)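 HUVEC grown on gelatin-coated dishes in RPMI-1640 with 15% calf serum, heparin and pituitary extract. Cells were preincubated 30 min with compound. Apoptosis was then induced by growth-factor withdrawal (RPMI-1640 alone), with compound present, for 8 h at 37 °C. Lysates (30 µg) were run on 15% SDS-PAGE Western blots for processed caspase-3 (p17/p12), caspase-8, caspase-9, cleaved PARP ([…]) and lamin A/C. Z-VAD-fmk served as full-inhibition control and β-actin as loading control.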

[8] = tested on: HUVEC; assay: Inhibition of lamin A/C cleavage in apoptotic HUVEC at 50 uM; type: functional, cell-based; details: Homo sapiens; outline: as §2
[9] = tested on: HUVEC; assay: Inhibition of PARP cleavage in apoptotic HUVEC at 50 uM; type: functional, cell-based; details: Homo sapiens; outline: as §2
[10] = tested on: HUVEC; assay: Inhibition of caspase 8 processing in apoptotic HUVEC at 50 uM; type: functional, cell-based; details: Homo sapiens; outline: as §2
[11] = tested on: HUVEC; assay: Inhibition of caspase 3 processing in apoptotic HUVEC at 10 uM; type: functional, cell-based; details: Homo sapiens; outline: as §2
[12] = tested on: HUVEC; assay: Inhibition of caspase 9 processing in apoptotic HUVEC at 50 uM; type: functional, cell-based; details: Homo sapiens; outline: as §2
[13] = tested on: HUVEC; assay: Inhibition of caspase 9 processing in apoptotic HUVEC at 100 uM; type: functional, cell-based; details: Homo sapiens; outline: as §2
[14] = target: T2, Caspase-3; assay: Inhibition of caspase 3 in neutrophils
[15] = tested on: HUVEC; assay: Inhibition of PARP cleavage in apoptotic HUVEC at 100 uM; type: functional, cell-based; details: Homo sapiens; outline: as §2
[16] = tested on: HUVEC; assay: Inhibition of lamin A/C cleavage in apoptotic HUVEC at 100 uM; type: functional, cell-based; details: Homo sapiens; outline: as §2

Sequence of Caspase-8 (Q14790 217-374 limits assumed): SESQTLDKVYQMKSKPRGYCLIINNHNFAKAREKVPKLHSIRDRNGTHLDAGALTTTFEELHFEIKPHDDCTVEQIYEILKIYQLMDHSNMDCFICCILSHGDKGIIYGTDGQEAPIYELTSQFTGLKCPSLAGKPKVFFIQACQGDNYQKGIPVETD
Sequence of Caspase-8 (Q14790 385-479 limits assumed): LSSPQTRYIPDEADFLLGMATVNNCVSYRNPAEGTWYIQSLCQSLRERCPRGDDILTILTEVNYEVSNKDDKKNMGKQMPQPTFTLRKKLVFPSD

IC50 [1] [µM]	IC50 [2] [µM]	IC50 [3] [µM]	IC50 [4] [µM]	Ki [5] [µM]	IC50 [6] [µM]	Activity [7]	Activity [10]	Activity [11]	Activity [12]	Activity [13]	IC50 [14] [µM]	SMILES	Activity [8]	Activity [9]	Activity [15]	Activity [16]
0.0527	0.0082	> 500	> 25	0.004	> 500							O=C1C(=O)N(Cc2ccc(O)cc2)c2ccc(S(=O)(=O)N3CCC[C@H]3COc3ccccc3)cc21				
0.042	0.0256	> 500	> 500	0.0126	> 500							O=C1C(=O)N(Cc2ccc(OCCBr)cc2)c2ccc(S(=O)(=O)N3CCC[C@H]3COc3ccccc3)cc21				
0.004	0.0184	> 500	> 10		> 500	Active	Active	Active	Active	Active		COC[C@@H]1CCCN1S(=O)(=O)c1ccc2c(c1)C(=O)C(=O)N2Cc1ccc(OC)cc1	Active	Active		
0.0186		> 500	> 500		> 500							O=C1C(=O)N(Cc2ccc(I)cc2)c2ccc(S(=O)(=O)N3CCC[C@H]3COc3ccccc3)cc21				
0.19	0.114	> 500	> 500	0.0561	> 500						10	CN1C(=O)C(=O)c2cc(S(=O)(=O)N3CCC[C@H]3COc3ccccc3)ccc21				
	0.0003	> 500	> 500	0.0002	> 500							O=C1C(=O)N(Cc2ccc(OCCF)cc2)c2ccc(S(=O)(=O)N3CCC[C@H]3COc3ccccc3)cc21				
0.0312	0.0097	> 500	> 500	0.0048	> 500							COc1ccc(CN2C(=O)C(=O)c3cc(S(=O)(=O)N4CCC[C@H]4COc4ccccc4)ccc32)cc1				
0.0018	0.012	> 500	> 10	0.0059	> 500			Active				COC[C@@H]1CCCN1S(=O)(=O)c1ccc2c(c1)C(=O)C(=O)N2Cc1ccc(I)cc1				
0.0509	0.0175	> 500	> 500	0.0086	> 500							Cc1ccc(S(=O)(=O)OCCOc2ccc(CN3C(=O)C(=O)c4cc(S(=O)(=O)N5CCC[C@H]5COc5ccccc5)ccc43)cc2)cc1				
0.0323	0.0478	> 500	> 60	0.0235	> 500							COC[C@@H]1CCCN1S(=O)(=O)c1ccc2c(c1)C(=O)C(=O)N2Cc1ccc(O)cc1				

Further lines, the compound ahead of its results:

SMILES	IC50 [1] [µM]	IC50 [2] [µM]	IC50 [3] [µM]	IC50 [4] [µM]	Ki [5] [µM]	IC50 [6] [µM]	Activity [7]	Activity [10]	Activity [11]	Activity [12]	Activity [13]	IC50 [14] [µM]	Activity [8]	Activity [9]	Activity [15]	Activity [16]
COC[C@@H]1CCCN1S(=O)(=O)c1ccc2c(c1)C(=O)C(=O)N2	1.29	0.0849	> 500	> 15	0.0418	> 500										
COC[C@@H]1CCCN1S(=O)(=O)c1ccc2c(c1)C(=O)C(=O)N2Cc1ccc(OCCOS(=O)(=O)c2ccc(C)cc2)cc1	0.0138	0.0017	> 500	> 500	0.0008	> 500										
O=C1Nc2ccc(S(=O)(=O)N3CCC[C@H]3COc3ccccc3)cc2C1=O	0.294	0.0169	> 500	> 10	0.0083	> 500										
COC[C@@H]1CCCN1S(=O)(=O)c1ccc2c(c1)C(=O)C(=O)N2Cc1ccc(O[Si](C)(C)C(C)(C)C)cc1	0.0698	0.0038	> 500	> 7	0.0019	> 500										
COC[C@@H]1CCCN1S(=O)(=O)c1ccc2c(c1)C(=O)C(=O)N2Cc1ccc(OCCBr)cc1	0.0257	0.0163	> 500	> 15	0.008	> 500										
COC[C@@H]1CCCN1S(=O)(=O)c1ccc2c(c1)C(=O)C(=O)N2Cc1ccc(OCCF)cc1	0.0933	0.0364	> 25	> 25	0.0179	> 25	Active	Active	Active	Active	Active				Active	Active
COC[C@@H]1CCCN1S(=O)(=O)c1ccc2c(c1)C(=O)C(=O)N2C	0.304	0.0024	> 500	> 25	0.0012	> 500	Active	Active	Active	Active	Active		Active	Active		
CC(C)(C)[Si](C)(C)Oc1ccc(CN2C(=O)C(=O)c3cc(S(=O)(=O)N4CCC[C@H]4COc4ccccc4)ccc32)cc1	0.366	0.02	> 500	> 500	0.0098	> 500										
